Measured values gathered from unrelated publications.
Compare with care: the assays were run in different laboratories.

| Structure (SMILES) | host | matrix | route | dose | setting | half-life [h] |
| --- | --- | --- | --- | --- | --- | --- |
| O=C1CCC(N2Cc3cc(C4CCN(Cc5ccccc5)CC4)ccc3C2=O)C(=O)N1 (centres unmarked) | male CD-1 mouse | plasma | oral | 3 mg/kg |  | 1.28 |
| Cc1ncsc1-c1ccc([C@H](C)NC(=O)[C@@H]2C[C@@H](O)CN2C(=O)[C@@H](NC(=O)CCc2ccc(C#Cc3ccc(C(=O)NCCCn4cc(-c5ccc6c(c5)CCN6C(=O)Cc5cccc(OC(F)(F)F)c5)c5c(N)ncnc54)cc3)cn2)C(C)(C)C)cc1 | male C57BL/6 mouse | plasma | intravenous | 1 mg/kg |  | 4.6 |
| OCc1ccc(-c2nn(Cc3ccccc3)c3ccccc23)o1 | male CD-1 mouse | plasma | oral | 10 mg/kg |  | 1.86 |
| CN(C)C(=O)c1cc2cnc(Nc3ccc(-c4ccc5c(=O)cc(N6CCOCC6)oc5c4)cc3)nc2n1C1CCCC1.Cl | BALB/c mouse | plasma | intravenous | 2 mg/kg |  | 2.8 |
| Cc1ccc(OCC(=O)N[C@@H](Cc2c[nH]c3ccccc23)C(=O)OC(C)C)cc1 | male Sprague-Dawley mouse | plasma | intravenous | 10 mg/kg |  | 2.2 |
| COCC(=O)N1CCc2[nH]c3c(Cl)c(Cl)ccc3c2[C@@H]1C | C57BL/6 mouse | blood | intravenous | 1 mg/kg |  | 0.653 |
| Cc1ccc2c(c1)C(=O)[C@]1(O)CCN(c3ccc4nc(C)ccc4c3)C1=N2.Cl | mouse | brain | subcutaneous | 5 mg/kg |  | 10.5 |
| CCOC(=O)c1c(NC(=O)CNC(C)C)sc2c1CCCCC2 | male mouse | plasma | intraperitoneal | 5 mg/kg | single dose | 1.47 |
| Cc1ccc(C(C)C)cc1Oc1nccc(-c2c(-c3ccc(C(F)(F)F)cc3)ncn2C2CCN(CCO)CC2)n1 | male C57BL/6 mouse | liver | intraperitoneal | 10 mg/kg |  | 3.1 |
| COc1cc(C2C3=C(COC3=O)N(CCO)c3cc4c(cc32)CCC4)cc(OC)c1OC (centres unmarked) | female C57BL/6 mouse | plasma | intraperitoneal | 50 mg/kg |  | 5.2 |
| NCc1ccc(-c2nn(Cc3ccncc3)c3ccccc23)o1 | male CD-1 mouse | plasma | intraperitoneal | 30 mg/kg |  | 5.69 |
| Cc1cc(-c2ccnc3[nH]cc(F)c23)cc(F)c1[C@@]1(O)[C@H](C)CN(C(=O)CN)C[C@@H]1C | male CD-1 mouse | plasma | intravenous | 1 mg/kg |  | 9 |
| NCc1ccc(-c2nn(Cc3ccccc3)c3ccccc23)o1 | male CD-1 mouse | plasma | oral | 10 mg/kg |  | 1.74 |
| Cc1ncsc1-c1ccc([C@H](CC(=O)N2CCN(c3ccc(C#Cc4ccc(C(=O)N5CCC(n6cc(-c7ccc8c(c7)CCN8C(=O)Cc7cccc(OC(F)(F)F)c7)c7c(N)ncnc76)CC5)cc4)cn3)CC2)NC(=O)[C@@H]2C[C@@H](O)CN2C(=O)[C@@H](NC(=O)C2(F)CC2)C(C)(C)C)cc1 | male C57BL/6 mouse | plasma | intravenous | 1 mg/kg |  | 7.3 |
| Cc1[nH]c(C)c(S(=O)(=O)Nc2ccc(C(F)(F)F)c(Cl)c2)c1C(=O)N1CCC(F)(F)C1 | male CD-1 mouse | brain | intraperitoneal | 40 mg/kg |  | 3.65 |
| COC1=CC(c2ccc[nH]2)=N/C1=C\c1[nH]c(Cc2ccc(OC(F)(F)F)cc2)cc1Cc1ccc(OC(F)(F)F)cc1 | male CD-1 mouse | plasma | oral | 40 mg/kg | single dose | 9.71 |
| NCc1cc2c(cc1F)C(=O)N(C1CCC(=O)NC1=O)C2 (centres unmarked) | male CD-1 mouse | plasma | oral | 10 mg/kg |  | 2.3 |
| CCCC[C@@H](NC(=O)[C@@H](Cc1cn(C(=O)OC)c2ccccc12)NC(=O)[C@H](CC(C)(C)C)NC(=O)N1[C@H](C)CCC[C@@H]1C)C(=O)O | male CD-1 mouse | plasma | intravenous | 3 mg/kg |  | 0.68 |
| COC1=CC(c2ccc[nH]2)=N/C1=C\c1cc(Cc2ccc(OC(F)(F)F)cc2)c(C)[nH]1.Cl | male CD-1 mouse | plasma | oral | 40 mg/kg | single dose | 51.9 |
| Cc1cc(-c2ccnc3[nH]cc(F)c23)cc(F)c1[C@@]1(O)[C@H](C)CN(C2CCS(=O)(=O)CC2)C[C@@H]1C | male CD-1 mouse | plasma | intravenous | 1 mg/kg |  | 2.6 |
| Cc1ncsc1-c1ccc([C@H](CC(=O)N2CC3(C2)CN(c2ccc(C#Cc4ccc(C(=O)N5CCC(n6cc(-c7ccc8c(c7)CCN8C(=O)Cc7cccc(OC(F)(F)F)c7)c7c(N)ncnc76)CC5)cc4)cn2)C3)NC(=O)[C@@H]2C[C@@H](O)CN2C(=O)[C@@H](NC(=O)C2(F)CC2)C(C)(C)C)cc1 | male C57BL/6 mouse | plasma | intravenous | 1 mg/kg |  | 5.9 |
| CSC1O[C@@H]([C@H](NC(=O)[C@H]2NC[C@@H]3C[C@H](CC(C)C)CCO[C@H]32)[C@H](C)Cl)C(O)[C@@H](O)[C@H]1O (some centres unmarked) | mouse | plasma | intravenous | 3 mg/kg | single dose | 2.05 |
| COc1ccc(C[C@H](NC(=O)[C@H](C)NC(=O)CN2CCOCC2)C(=O)N[C@@H](Cc2ccccc2)C(=O)C2(C)CO2)cc1 (stereo in doubt) | mouse | plasma | intravenous | 20 mg/kg | single dose | 7.9 |
